Laboratory results reported in article PMC3667888 (Channels, 2013).
Numbering of substitutions follows the chain as printed.

Tests used:
Assay type in all cases: cell-based
[1] = target: T1, Kv4.2 V261F/K318Q double mutant channels (co-injected with KChIP1b) (Rattus norvegicus, UniProt Q63881, K318Q/V261F)
T1 sequence (Q63881 1-630 V261F/K318Q): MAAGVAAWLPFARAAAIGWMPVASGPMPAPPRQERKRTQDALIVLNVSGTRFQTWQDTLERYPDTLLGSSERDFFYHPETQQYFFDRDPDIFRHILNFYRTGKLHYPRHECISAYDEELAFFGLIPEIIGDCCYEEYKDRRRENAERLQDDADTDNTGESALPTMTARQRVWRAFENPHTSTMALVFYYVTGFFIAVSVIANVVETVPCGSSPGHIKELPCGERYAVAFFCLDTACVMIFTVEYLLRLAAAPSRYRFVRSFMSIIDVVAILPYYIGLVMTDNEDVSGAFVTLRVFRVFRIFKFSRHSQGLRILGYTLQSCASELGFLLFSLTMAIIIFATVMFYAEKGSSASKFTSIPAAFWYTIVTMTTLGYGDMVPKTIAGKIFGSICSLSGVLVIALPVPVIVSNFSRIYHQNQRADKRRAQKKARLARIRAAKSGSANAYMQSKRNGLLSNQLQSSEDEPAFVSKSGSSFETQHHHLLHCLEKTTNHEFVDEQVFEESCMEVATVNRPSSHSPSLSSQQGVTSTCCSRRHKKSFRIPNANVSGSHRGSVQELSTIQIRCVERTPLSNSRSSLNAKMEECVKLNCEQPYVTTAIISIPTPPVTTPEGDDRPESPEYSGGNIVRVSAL
Method in brief: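 Xenopus oocytes co-expressing rat Kv4.2 (WT or mutant) with equimolar KChIP1b were recorded by two-electrode voltage clamp at room temperature. Peak conductance was calculated as G = I/(Vm − Vh), with Vh = −100 mV, and normalized to each cell's Gmax. It was plotted against step potential without and with 10 μM AA and fit to a first-order Boltzmann function to give V1/2 and slope.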

[2] = target: T2, Kv4.2 K318R mutant channels (co-injected with KChIP1b) (Rattus norvegicus, UniProt Q63881, K318R); test: Two-electrode voltage clamp, K318R mutant Kv4.2/KChIP1b in Xenopus oocytes; conditions: 10 µM AA, 10 min
T2 sequence (Q63881 1-630 K318R): T1 sequence (Q63881 1-630 V261F/K318Q) with F261V, Q318R
Method in brief: (§1)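 Rat Kv4.2 (WT or QuikChange mutant) RNA co-injected equimolar with KChIP1b, 5–10 ng/oocyte, into Xenopus oocytes held 1–5 d at 17–19 °C. Two-electrode voltage clamp at room temperature in perfused Na/K methanesulfonate HEPES saline, pH 7.4–7.5, with P/−4 or P/−6 leak subtraction. Peak current at +40 mV (from −90 mV) after 10 min of 10 μM AA is expressed relative to pre-AA current. Mean ± SE, n = cells.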

[3] = target: T3, Kv4.2 L313F mutant channels (co-injected with KChIP1b) (Rattus norvegicus, UniProt Q63881, L313F); test: Two-electrode voltage clamp, L313F mutant Kv4.2/KChIP1b in Xenopus oocytes; conditions: 10 µM AA
T3 sequence (Q63881 1-630 L313F): T1 sequence (Q63881 1-630 V261F/K318Q) with F261V, L313F, Q318K
Method in brief: as §1

For `CCCCC/C=C\C/C=C\C/C=C\C/C=C\CCCC(=O)O` [AA, arachidonic acid], the “V1/2 of conductance-voltage curve with AA” value ([1]; 10 µM AA) was −19.1 mV, the “slope factor (k) of Boltzmann fit with AA” value ([1]; 10 µM AA) was 8.4 and the Kd ([1]; fitted Kd for AA inhibition of peak current, Hill equation, nH = 1, +40 mV) was 45.7 µM. The “inhibition of peak K+ current by AA, effect of mutation” value [2] was “preserved the strong inhibition by AA” and the “sensitivity to AA” value [3] was “retained its sensitivity to AA”.
